In series [1] the target is Growth hormone secretagogue receptor type 1 (Homo sapiens, UniProt Q92847). In words: Intrinsic activity at human GHS receptor in H4 glioma cells assessed by measuring intracellular calcium concentration by FLIPR assay. Type of series: functional, cell-based. In outline: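 H4 glioma cells with endogenous human GHS receptor expression enhanced by RAGE activation. Agonist-stimulated intracellular calcium mobilization read with a calcium-sensitive fluorescent probe in FLIPR.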

A short description of series [2]: Bioavailability in rat. In kind it is ADME, organism-based. To be noted: in vivo.
Series [3] has as its system Salmonella typhimurium. As to the kind of experiment: Mutagenic effect on Salmonella Typhimurium TA98 by Ames test. Type of series: toxicity, organism-based. Conditions: salmonella enterica subsp. enterica serovar typhimurium.
Series [4] relates to Canis familiaris. As to the kind of experiment: Increase in plasma growth hormone level in Beagle dog at 0.52 to 52.3 umol/kg, po. To be noted: Canis lupus familiaris. In kind it is functional, organism-based. An outline of the steps:
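Conscious beagle dogs given single oral doses of 0.52 to 52.3 µmol/kg, water as vehicle control; plasma GH followed over a 4 h time course.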

Another series addresses T1, Cytochrome P450 1A2 (Homo sapiens, UniProt P05177).
T1 sequence (P05177 whole entry): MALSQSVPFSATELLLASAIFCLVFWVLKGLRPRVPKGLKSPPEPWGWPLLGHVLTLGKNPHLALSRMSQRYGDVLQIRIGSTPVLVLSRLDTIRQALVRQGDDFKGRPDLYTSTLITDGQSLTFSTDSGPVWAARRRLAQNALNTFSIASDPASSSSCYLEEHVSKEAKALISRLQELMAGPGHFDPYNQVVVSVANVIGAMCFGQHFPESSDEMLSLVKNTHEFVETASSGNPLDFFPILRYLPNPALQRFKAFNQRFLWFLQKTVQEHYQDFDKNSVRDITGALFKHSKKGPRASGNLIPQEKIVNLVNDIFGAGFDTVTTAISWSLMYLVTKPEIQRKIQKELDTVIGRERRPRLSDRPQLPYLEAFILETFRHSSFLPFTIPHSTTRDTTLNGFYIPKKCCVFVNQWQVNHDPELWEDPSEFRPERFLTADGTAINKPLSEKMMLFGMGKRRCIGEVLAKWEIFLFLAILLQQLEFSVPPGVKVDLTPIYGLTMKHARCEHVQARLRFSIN
As to the kind of experiment: Inhibition of CYP1A2. Type of series: ADME.

A short description of series [5]: Bioavailability in Beagle dog at 10 umol/kg, po. In kind it is ADME, organism-based, Canis lupus familiaris. Conditions: in vivo. An outline of the steps: (§1)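 Fasted animals (rat, cynomolgus monkey, beagle dog) given single oral doses of 15, 10 and 10 µmol/kg respectively; intravenous reference dose 5 µmol/kg in all species. Oral bioavailability, half-life and plasma clearance derived from the plasma profiles.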

The next series concerns the target Cytochrome P450 2C19 (Homo sapiens, UniProt P33261). In words: Inhibition of CYP2C19. In kind it is ADME.
Another series concerns Rattus norvegicus. In words: Increase in plasma growth hormone level in iv dosed Wistar rat after 15 mins by radioimmunoassay. Type of series: functional. Conditions: 0.25 h. An outline of the steps:
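Anesthetized rats, groups of five, dosed iv in 10% ethanol, […] saline (v/v) vehicle at 10 mL/kg. Abdominal aorta blood sampled at 15 min; plasma rat GH measured by a modified radioimmunoassay kit.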

Series [6] in a line: Solubility at pH 4. Type of series: physicochemical. Conditions: buffer.
Series [7] can be described thus: Plasma clearance in rat at 15 umol/kg, po. Type of series: ADME, organism-based. In outline: as §1
The target of the next series is Cytochrome P450 2C9 (Homo sapiens, UniProt P11712). In words: Inhibition of CYP2C9. Type of series: ADME.
Series [8] relates to Canis familiaris. As to the kind of experiment: Plasma clearance in Beagle dog at 10 umol/kg, po. To be noted: in vivo. Type of series: ADME, organism-based, Canis lupus familiaris. In outline: as §1
For the next series, the system named is Hepatocyte. In words: Toxicity in human hepatocytes upto 250 ug/mL. Type of series: cell-based. In outline: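 Human hepatocyte hepatotoxicity assay run at concentrations up to 250 µg/mL.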
For another series, the target named is Cytochrome P450 3A4 (Homo sapiens, UniProt P08684). As to the kind of experiment: Inhibition of CYP3A4. Type of series: ADME.
The test system of series [9] is Macaca fascicularis. In words: Half life in monkey at 10 umol/kg, po. To be noted: cynomolgus monkey, in vivo.
For series [10], the system named is Macaca fascicularis. In words: Bioavailability in monkey at 10 umol/kg, po. To be noted: cynomolgus monkey, in vivo.
A further series concerns the target Cytochrome P450 2D6 (Homo sapiens, UniProt P10635). In words: Inhibition of CYP2D6. In kind it is ADME.
Series [11] can be described thus: Half life in rat at 15 umol/kg, po. Conditions: in vivo. In kind it is ADME, organism-based. An outline of the steps:
as §1

Series [12] has as its system Salmonella typhimurium. In words: Mutagenic effect on Salmonella Typhimurium TA100 by Ames test. Type of series: toxicity, organism-based. Conditions: salmonella enterica subsp. enterica serovar typhimurium.
A short description of series [13]: Half life in Beagle dog at 10 umol/kg, po. In kind it is ADME, organism-based, Canis lupus familiaris. To be noted: in vivo. In outline:
as §1

The subject of series [14] is Macaca fascicularis. In words: Plasma clearance in monkey at 10 umol/kg, po. Conditions: cynomolgus monkey.
Series [15] can be described thus: Bioavailability in rat at 15 umol/kg, po. In kind it is ADME, organism-based. To be noted: in vivo. In outline: as §1

The record followed here is ChEMBL document CHEMBL1138292, “Discovery of a tetrazole-based growth hormone secretagogue: 4-(hydroxybutyl)carbamic acid 2-{5-[1-(2-amino-2-methylpropionylamino)-2- benzyloxyethyl]tetrazol-1-yl}ethyl ester (BMS-317180)” (J Med Chem, 2007).

Each structure is given as a SMILES string. Activity calls are given as the source filed them. The rule behind the calls is not given here.

Chain of Growth hormone secretagogue receptor type 1 (Q92847 whole entry): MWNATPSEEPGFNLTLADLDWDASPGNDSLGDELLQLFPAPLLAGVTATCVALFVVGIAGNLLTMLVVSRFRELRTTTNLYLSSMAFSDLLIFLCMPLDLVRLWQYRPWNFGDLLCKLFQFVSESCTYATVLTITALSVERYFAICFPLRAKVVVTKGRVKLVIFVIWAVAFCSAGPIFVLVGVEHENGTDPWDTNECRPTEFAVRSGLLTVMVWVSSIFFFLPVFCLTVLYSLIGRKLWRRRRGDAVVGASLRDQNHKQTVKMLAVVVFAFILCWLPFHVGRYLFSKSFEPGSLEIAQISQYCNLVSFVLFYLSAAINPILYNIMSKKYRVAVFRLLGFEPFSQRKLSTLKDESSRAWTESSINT
Chain of Cytochrome P450 2C9 (P11712 whole entry): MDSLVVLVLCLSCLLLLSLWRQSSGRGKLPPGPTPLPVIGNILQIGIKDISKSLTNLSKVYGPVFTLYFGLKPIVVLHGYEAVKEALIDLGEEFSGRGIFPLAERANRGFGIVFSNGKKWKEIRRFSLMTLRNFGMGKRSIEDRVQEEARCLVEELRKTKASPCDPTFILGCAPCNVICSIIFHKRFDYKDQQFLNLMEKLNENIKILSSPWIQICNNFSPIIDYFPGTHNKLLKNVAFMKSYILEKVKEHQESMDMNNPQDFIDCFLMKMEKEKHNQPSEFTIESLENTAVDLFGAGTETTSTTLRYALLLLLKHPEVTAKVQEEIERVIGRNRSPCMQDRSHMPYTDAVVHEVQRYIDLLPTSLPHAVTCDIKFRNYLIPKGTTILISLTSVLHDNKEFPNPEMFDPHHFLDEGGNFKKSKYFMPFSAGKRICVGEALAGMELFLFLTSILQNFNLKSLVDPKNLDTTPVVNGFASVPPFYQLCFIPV
Chain of Cytochrome P450 2C19 (P33261 whole entry): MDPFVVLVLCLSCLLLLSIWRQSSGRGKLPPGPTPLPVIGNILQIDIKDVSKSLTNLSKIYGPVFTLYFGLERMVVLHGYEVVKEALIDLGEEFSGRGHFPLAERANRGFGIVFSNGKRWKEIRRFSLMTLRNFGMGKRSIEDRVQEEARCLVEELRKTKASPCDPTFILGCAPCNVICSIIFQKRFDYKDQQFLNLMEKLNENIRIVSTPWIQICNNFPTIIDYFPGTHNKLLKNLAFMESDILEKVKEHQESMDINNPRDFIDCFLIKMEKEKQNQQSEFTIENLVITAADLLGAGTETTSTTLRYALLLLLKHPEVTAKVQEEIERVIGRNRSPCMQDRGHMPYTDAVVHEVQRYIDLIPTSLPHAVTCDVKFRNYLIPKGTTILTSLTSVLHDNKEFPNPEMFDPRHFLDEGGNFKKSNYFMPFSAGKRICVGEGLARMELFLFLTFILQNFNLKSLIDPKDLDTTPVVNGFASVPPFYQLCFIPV
Chain of Cytochrome P450 2D6 (P10635 whole entry): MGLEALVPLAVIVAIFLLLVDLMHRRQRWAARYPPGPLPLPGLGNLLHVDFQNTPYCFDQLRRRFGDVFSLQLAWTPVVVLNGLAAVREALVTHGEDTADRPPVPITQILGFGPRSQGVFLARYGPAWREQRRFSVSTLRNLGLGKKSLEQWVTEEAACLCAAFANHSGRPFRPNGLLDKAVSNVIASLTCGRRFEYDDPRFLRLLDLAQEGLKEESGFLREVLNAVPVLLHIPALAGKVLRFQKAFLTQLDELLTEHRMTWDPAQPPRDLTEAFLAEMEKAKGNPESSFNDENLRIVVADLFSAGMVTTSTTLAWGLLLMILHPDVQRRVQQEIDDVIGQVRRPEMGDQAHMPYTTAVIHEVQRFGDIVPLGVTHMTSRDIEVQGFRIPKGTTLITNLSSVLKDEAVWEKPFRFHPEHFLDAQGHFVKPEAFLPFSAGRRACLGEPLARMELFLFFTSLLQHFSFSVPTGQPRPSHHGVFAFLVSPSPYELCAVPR
Chain of Cytochrome P450 3A4 (P08684 whole entry): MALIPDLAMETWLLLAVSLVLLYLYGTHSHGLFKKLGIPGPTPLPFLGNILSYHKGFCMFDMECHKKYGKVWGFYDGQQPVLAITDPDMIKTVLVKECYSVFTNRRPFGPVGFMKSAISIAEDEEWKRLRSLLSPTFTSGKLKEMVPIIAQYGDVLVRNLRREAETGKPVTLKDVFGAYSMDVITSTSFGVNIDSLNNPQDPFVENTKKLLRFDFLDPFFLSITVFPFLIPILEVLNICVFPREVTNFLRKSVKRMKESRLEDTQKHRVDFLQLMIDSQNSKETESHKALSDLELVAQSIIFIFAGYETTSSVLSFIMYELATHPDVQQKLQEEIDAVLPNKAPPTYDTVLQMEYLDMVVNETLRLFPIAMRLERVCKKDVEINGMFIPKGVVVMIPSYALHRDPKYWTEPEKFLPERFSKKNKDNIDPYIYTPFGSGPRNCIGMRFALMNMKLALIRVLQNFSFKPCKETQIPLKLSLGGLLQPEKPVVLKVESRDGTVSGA

For `CN(CCCCO)C(=O)OCCn1nnnc1[C@@H](COCc1ccccc1)NC(=O)C(C)(C)N`, the concentration giving a half-maximal response (EC50) in series [1] was 3.8 nM.
Same read-out and setting: with `CC1(O)CCN(C(=O)OCCn2nnnc2[C@@H](COCc2ccccc2)NC(=O)C(C)(C)N)C1` (stereo partly drawn) the figure was 10.1 nM; with `CC(C)(N)C(=O)N[C@H](COCc1ccccc1)c1nnnn1CCOC(=O)NCCO`, 3 nM.
As for `CC(C)(N)C(=O)N[C@H](COCc1ccccc1)c1nnnn1CCOC(=O)NC[C@H]1CCCO1`, the EC50 in series [1] amounted to 9.5 nM.
`CC(=O)NCCCCNC(=O)OCCn1nnnc1[C@@H](COCc1ccccc1)NC(=O)C(C)(C)N`: the EC50 in series [1] worked out at 82.5 nM.
Consider `CC(=O)N[C@@H]1CCN(C(=O)OCCn2nnnc2[C@@H](COCc2ccccc2)NC(=O)C(C)(C)N)C1`, for which the EC50 in series [1] was 3.3 nM. Besides, the bioavailability in series [2] was under 5%.
`CC(C)(N)C(=O)N[C@H](COCc1ccccc1)c1nnnn1CCOC(=O)NCCCCCO`: in [1], the EC50 is 14.6 nM.
The same measure, in the same setting: the same measure for `CC(C)(N)C(=O)N[C@H](COCc1ccccc1)c1nnnn1CCOC(=O)N1CC[C@@H](O)C1`: 1 nM.
As for `CC(C)(N)C(=O)N[C@H](COCc1ccccc1)c1nnnn1CCOC(=O)NCCCCO`, the Activity entry in the series with Salmonella typhimurium [3], in the series on Hepatocyte and in the series on Salmonella typhimurium [12] was “Non-toxic” throughout. The outcome with Canis familiaris [4] was Active. Also, the IC50 at Cytochrome P450 1A2, against Cytochrome P450 2C19, against Cytochrome P450 2C9, against Cytochrome P450 3A4 and at Cytochrome P450 2D6 was over 100000 nM in each case. In addition, the bioavailability came out at 40% in series [5], 12% in the series with Macaca fascicularis [10] and 9% in [15]. Further, the EC50 in series [1] stood at 1.9 nM. The ED50 with Rattus norvegicus came to 0.08 µmol/kg. This compound yielded a solubility in [6] of over 100 mg/mL. Further, the results for the CL/F (in series [7]; with Macaca fascicularis [14]) were 213 mL/min/kg and 37 mL/min/kg, respectively. Also, the clearance in the series on Canis familiaris [8] amounted to 21 mL/min/kg. Further, the half-life was 1.1 h in the series with Macaca fascicularis [9], 0.7 h in series [11] and 2.3 h in [13].
In the case of `CC(C)(N)C(=O)N[C@H](COCc1ccccc1)c1nnnn1CCOC(=O)NCCc1cccc(O)c1`, the EC50 in [1] amounted to 7.9 nM.
On the same count and under the same terms, with `CC(C)(N)C(=O)N[C@H](COCc1ccccc1)c1nnnn1CCOC(=O)NCCCO` the figure was 5.5 nM; with `CC(C)(N)C(=O)N[C@H](COCc1ccccc1)c1nnnn1CCOC(=O)NCCCn1ccnc1`, 45.3 nM.
